Test [1] is described as follows: Antiinflammatory activity in rat PMNC assessed as inhibition of platelet activating factor-induced beta-glucuronidase release at 10 uM treated 15 mins before PAF by spectrophotometry. The format is functional.
Test [2] can be described thus: Hepatoprotective activity in rat WB-F344 cells assessed as inhibition of D-galactosamine-induced cytotoxicity at 100 uM treated 1 hr before D-galactosamine challenge after 24 hrs by MTT assay. It counts as functional. In a few lines: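 Cells plated at 1 × 10⁴ per well in DMEM with 10% fetal calf serum, penicillin and streptomycin, precultured 24 h at 37 °C, 5% CO₂. Sample added in fresh medium 1 h before 50 mM DL-galactosamine for 24 h. Sample toxicity run in parallel without galactosamine. MTT 0.5 mg/mL for 4 h, formazan dissolved in DMSO, OD 490 nm, % inhibition calculated.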

The next test deals with BGC-823. The test is described as follows: Cytotoxicity against human BGC823 cells. The format is functional, cell-based.
For the next test, the system named is A2780. The test is described as follows: Cytotoxicity against human A2780 cells. It counts as functional, cell-based.

`COc1cc([C@@H](OC)[C@@H](C)C(C)=O)ccc1O`: the inhibition at 10 µM in test [1] was found to be 67%. Further, the inhibition at 100 µM in test [2] is 47%.
For `COc1cc([C@@H](O)[C@@H](C)C(C)=O)ccc1O`, the inhibition at 100 µM in test [2] was 43%.
Turning to `COc1cc([C@@H]2c3c(cc(OC)c(O)c3OC)C[C@@H](C)[C@H]2C)ccc1O`, the inhibition at 10 µM in test [1] amounted to 47%.
With `CCO[C@H](c1ccc(O)c(OC)c1)[C@@H](C)C(C)=O`, in test [1], the inhibition at 10 µM amounted to 42%. Besides, the inhibition at 100 µM in test [2] came out at 54%.
The corresponding values for `COc1cc([C@H]2OC(=O)[C@](C)(O)[C@@H]2C)ccc1O` are 76% and 39%.
`O=C(O)C[C@]12OC(=O)C[C@H]1O[C@@H]1Cc3c(O)cc(O)cc3O[C@@H]12`: the inhibition at 10 µM in test [1] was found to be 46%. The inhibition at 100 µM in test [2] is 40%.
Turning to `COc1cc([C@H]2c3cc(O)c(OC)cc3C[C@@H](C)[C@@H]2C)ccc1O`, in test [1], the inhibition at 10 µM was 48%.
Consider `C=C1OC(=O)/C(=C/CCCCCCCCCCCCCCCCC)[C@H]1O`, for which the IC50 was determined as 130 nM with BGC-823 and 2660 nM in the test with A2780.
For the molecule `COC(=O)c1cc(OC)c2c(c1-c1c(CO)cc(OC)c3c1OCO3)OCO2` [BICYCLOL], the inhibition at 100 µM in test [2] worked out at 41%.
`CC[C@@]1(O)C(=O)OCc2c1cc1n(c2=O)Cc2cc3ccccc3nc2-1` [CAMPTOTHECIN]: the IC50 with BGC-823 came out at 210 nM.
`C#CCCCCCCCC/C=C/C1=C[C@H](C)OC1=O` [HAMABIWALACTONE A]: in test [1], the inhibition at 10 µM was 60%.
In the case of `COc1cc(C[C@@H](C)[C@@H](C)Cc2ccc(O)c(OC)c2)ccc1O` [MESODIHYDROGUAIARETIC ACID], in test [1], the inhibition at 10 µM stood at 54%.
